For experiment [1], the target named is T1, NAD-dependent protein deacetylase sirtuin-1 (Homo sapiens) (UniProt Q96EB6).
T1 sequence (whole entry): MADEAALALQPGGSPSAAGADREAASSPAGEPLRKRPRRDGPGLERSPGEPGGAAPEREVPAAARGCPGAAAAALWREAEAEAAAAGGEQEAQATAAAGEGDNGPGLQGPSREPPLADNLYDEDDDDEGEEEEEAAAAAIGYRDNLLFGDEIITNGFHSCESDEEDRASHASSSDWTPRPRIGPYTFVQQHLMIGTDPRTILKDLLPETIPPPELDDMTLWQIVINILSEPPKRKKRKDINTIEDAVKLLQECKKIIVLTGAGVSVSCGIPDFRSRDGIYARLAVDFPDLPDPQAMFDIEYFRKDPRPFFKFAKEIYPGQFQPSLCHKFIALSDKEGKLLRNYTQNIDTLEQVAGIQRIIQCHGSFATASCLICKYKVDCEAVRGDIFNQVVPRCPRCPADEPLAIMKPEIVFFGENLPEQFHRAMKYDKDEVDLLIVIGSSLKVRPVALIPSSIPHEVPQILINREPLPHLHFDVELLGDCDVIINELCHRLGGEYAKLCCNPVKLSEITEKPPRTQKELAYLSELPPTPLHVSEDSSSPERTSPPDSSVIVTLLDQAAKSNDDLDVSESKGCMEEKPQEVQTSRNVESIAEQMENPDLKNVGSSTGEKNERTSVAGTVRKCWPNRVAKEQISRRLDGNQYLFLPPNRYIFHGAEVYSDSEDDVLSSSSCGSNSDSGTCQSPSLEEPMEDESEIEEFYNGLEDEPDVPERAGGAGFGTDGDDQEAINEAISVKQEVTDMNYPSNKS
In words: Inhibition of GST-SIRT1 at 200 uM after 1 hr by Fluor de Lys fluorescence assay. An outline of the steps: (§1)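 Recombinant GST-SIRT1 with Fluor de Lys acetylated SIRT1 peptide substrate at 70% of its Km, plus NAD+, in HDAC assay buffer with 1 mg/ml BSA. Buffer, substrate, NAD+ and compound in DMSO (2.5 in 50 total) were preincubated 5 min at rt. Enzyme addition started the reaction, run 1 h at 37 °C. Developer plus 2 mM nicotinamide was then added for 45 min at 37 °C before fluorescence read-out.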

Experiment [2] has as its target T2, NAD-dependent protein deacetylase sirtuin-2 (Homo sapiens) (UniProt Q8IXJ6).
T2 sequence (whole entry): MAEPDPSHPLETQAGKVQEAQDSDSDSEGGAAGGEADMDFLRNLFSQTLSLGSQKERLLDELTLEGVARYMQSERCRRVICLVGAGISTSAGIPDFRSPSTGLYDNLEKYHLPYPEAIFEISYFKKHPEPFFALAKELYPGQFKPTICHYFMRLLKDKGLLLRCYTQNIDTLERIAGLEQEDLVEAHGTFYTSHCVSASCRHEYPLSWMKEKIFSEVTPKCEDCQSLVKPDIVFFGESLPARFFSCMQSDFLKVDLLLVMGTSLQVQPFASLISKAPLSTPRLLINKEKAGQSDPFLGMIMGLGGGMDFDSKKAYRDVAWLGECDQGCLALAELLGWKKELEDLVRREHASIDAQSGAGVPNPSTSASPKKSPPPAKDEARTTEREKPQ
In words: Inhibition of GST-SIRT2 at 200 uM after 1 hr by Fluor de Lys fluorescence assay. Put shortly:
(§2)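 Recombinant GST-SIRT2 with Fluor de Lys acetylated SIRT2 peptide substrate at 70% of its Km, plus NAD+, in HDAC assay buffer with 1 mg/ml BSA. Compound or DMSO was preincubated 5 min at rt with buffer, substrate and NAD+. Enzyme was added to start the reaction, run 1 h at 37 °C. Developer with 2 mM nicotinamide followed for 45 min at 37 °C, then fluorescence was read.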

Experiment [3] concerns the target T3, NAD-dependent protein deacetylase sirtuin-1 (Homo sapiens, UniProt Q96EB6).
T3 sequence (Q96EB6 whole entry): T1 sequence (whole entry)
In words: Inhibition of GST-SIRT1 after 1 hr by Fluor de Lys fluorescence assay. An outline of the steps:
as §1

Experiment [4] concerns the target T4, NAD-dependent protein deacetylase sirtuin-2 (Homo sapiens, UniProt Q8IXJ6).
T4 sequence (Q8IXJ6 whole entry): T2 sequence (whole entry)
In words: Inhibition of GST-SIRT2 after 1 hr by Fluor de Lys fluorescence assay. An outline of the steps:
as §2

As to `CNC(=O)[C@H](C)NC(=O)[C@H](CCCCNC(=O)C=C(C)C)NC(=O)[C@H](C)NC(C)=O`, the inhibition stood at 96% in experiment [1] and 95% in experiment [2]. Besides, the 50% inhibitory concentration (IC50) in experiment [3] was determined as 6.1 µM; in experiment [4] it was 23 µM.
For the compound `COC(=O)[C@H](C)NC(=O)[C@H](CCCCNC(=O)C=C(C)C)NC(=O)[C@H](C)NC(C)=O`, the inhibition is 78% in experiment [1] and 74% in experiment [2]. Besides, the 50% inhibitory concentration (IC50) amounted to 46 µM in experiment [3] and 69 µM in experiment [4].
`COC(=O)[C@H](C)NC(=O)[C@H](CCCCNC(=O)c1cccnc1)NC(=O)[C@H](C)NC(C)=O`: the inhibition came out at 9% in experiment [1] and 2% in experiment [2].
Consider `CNC(=O)[C@H](C)NC(=O)[C@H](CCCCNC(C)=O)NC(=O)[C@H](C)NC(C)=O`, for which the inhibition stood at 66% in experiment [1] and 68% in experiment [2]. Besides, the concentration for half-maximal inhibition (IC50) in experiment [3] was 88 µM; in experiment [4], 60 µM.
For the compound `COC(=O)[C@H](C)NC(=O)[C@H](CCCCNS(=O)(=O)c1ccc([N+](=O)[O-])cc1)NC(=O)[C@H](C)NC(C)=O`, the figures for the inhibition in experiment [1] and in experiment [2] were 0% and 5%, respectively.
As for `CC(=O)N[C@@H](C)C(=O)N[C@@H](CCCCNC(=O)C=C(C)C)C(=O)N[C@@H](C)C(=O)O`, the inhibition in experiment [1] was 95%; in experiment [2] it was 52%. Further, the IC50 in experiment [3] came out at 11 µM; in experiment [4] it was 77 µM.
On to `COC(=O)[C@H](C)NC(=O)[C@H](CCCCNC(C)=O)NC(=O)[C@H](C)NC(C)=O`, for which the inhibition in experiment [1] was 39%; in experiment [2], 57%. In addition, the IC50 in experiment [3] worked out at 268 µM; in experiment [4] it was 180 µM.
As to `COC(=O)[C@H](C)NC(=O)[C@H](CCCCNS(C)(=O)=O)NC(=O)[C@H](C)NC(C)=O`, the inhibition was found to be 17% in experiment [1] and 8% in experiment [2].
Take `COC(=O)[C@H](C)NC(=O)[C@H](CCCCNC(=O)CCl)NC(=O)[C@H](C)NC(C)=O`: the inhibition in experiment [1] was determined as 19%; in experiment [2] it was 8%.
Consider `CP(C)(=S)NCCCC[C@H](NC(=O)OCc1ccccc1)C(=O)Nc1ccccc1`, for which the values for the inhibition in experiment [1] and in experiment [2] were 10% and 27%, respectively.
Taken in the same sequence, the figures for `CC(=O)N[C@@H](C)C(=O)N[C@@H](CCCCNC(=O)/C=C(/C)C(F)(F)F)C(=O)N[C@@H](C)C(=O)O` were 33% and 20%.
Take `COC(=O)[C@H](C)NC(=O)[C@H](CCCCNC(=O)C(C)(C)C)NC(=O)[C@H](C)NC(C)=O`: the inhibition in experiment [1] was 53%; in experiment [2], 52%. The concentration for half-maximal inhibition (IC50) in experiment [3] came to 223 µM; in experiment [4], 338 µM.
Taken in the same sequence, the figures for `CC(=[Se])NCCCC[C@H](NC(=O)OCc1ccccc1)C(=O)Nc1ccccc1` were 98%, 99%, 1.8 µM and 2.7 µM.
For `COC(=O)[C@H](C)NC(=O)[C@H](CCCCNC(=O)CBr)NC(=O)[C@H](C)NC(C)=O`, the values for the inhibition in experiment [1] and in experiment [2] were 48% and 16%, respectively. Also, the IC50 in experiment [3] was 1770 µM.
For the compound `COC(=O)[C@H](C)NC(=O)[C@H](CCCCNC(=O)Cc1ccccn1)NC(=O)[C@H](C)NC(C)=O`, the inhibition in experiment [1] was determined as 26%; in experiment [2], 21%.
In the case of `CC(=O)N[C@@H](C)C(=O)N[C@@H](CCCCNC(=S)CC(C)C)C(=O)N[C@@H](C)C(=O)O`, the inhibition in experiment [1] was found to be 100%; in experiment [2], 99%. In addition, the half-inhibitory concentration (IC50) in experiment [3] amounted to 0.7 µM; in experiment [4], 3.6 µM.
For the compound `CNC(=O)[C@H](C)NC(=O)[C@H](CCCCNC(=O)c1ccc[nH]1)NC(=O)[C@H](C)NC(C)=O`, the inhibition in experiment [1] turned out to be 36%; in experiment [2], 26%.
For `COC(=O)NCCCC[C@H](NC(=O)[C@H](C)NC(C)=O)C(=O)N[C@@H](C)C(=O)OC`, the results for the inhibition in experiment [1] and in experiment [2] were 8% and 0%, respectively.
On to `C/C=C/C(=O)NCCCC[C@H](NC(=O)[C@H](C)NC(C)=O)C(=O)N[C@@H](C)C(=O)OC`, for which the inhibition in experiment [1] came out at 20%; in experiment [2] it was 9%.
`COC(=O)[C@H](C)NC(=O)[C@H](CCCCNC(=O)c1ccccn1)NC(=O)[C@H](C)NC(C)=O`: the inhibition came out at 4% in experiment [1] and 0% in experiment [2].
With `CC(=O)NCCCC[C@H](NC(=O)[C@H](C)NC(C)=O)C(=O)N[C@@H](C)C(=O)O`, the figures for the inhibition in experiment [1] and in experiment [2] were 62% and 42%, respectively. For the same compound, the IC50 in experiment [3] came out at 122 µM; in experiment [4], 223 µM.
Taken in the same sequence, the figures for `CC(=O)N[C@@H](C)C(=O)N[C@@H](CCCCNC(C)=[Se])C(=O)N[C@@H](C)C(=O)O` were 100%, 97%, 0.37 µM and 7.2 µM.
Take `COC(=O)[C@H](C)NC(=O)[C@H](CCCCNC(=O)Cc1cccnc1)NC(=O)[C@H](C)NC(C)=O`: the inhibition in experiment [1] came to 10%; in experiment [2], 0%.
For `CNC(=O)[C@H](C)NC(=O)[C@H](CCCCNC(=O)C(C)(C)C)NC(=O)[C@H](C)NC(C)=O`, the inhibition in experiment [1] is 82%; in experiment [2], 77%. The half-maximal inhibitory concentration (IC50) in experiment [3] amounted to 40 µM; in experiment [4], 66 µM.
For the compound `CC(C)(C)OC(=O)NCCCC[C@H](NC(=O)OCc1ccccc1)C(=O)Nc1ccccc1`, the inhibition in experiment [1] is 6%; in experiment [2], 13%.
Take `COC(=O)[C@H](C)NC(=O)[C@H](CCCCNS(=O)(=O)c1ccc(C)cc1)NC(=O)[C@H](C)NC(C)=O`: the values for the inhibition in experiment [1] and in experiment [2] were 1% and 0%, respectively.
`COC(=O)[C@H](C)NC(=O)[C@H](CCCCNC(=O)OCc1ccccc1)NC(=O)[C@H](C)NC(C)=O`: the inhibition in experiment [1] stood at 11%; in experiment [2], 3%.
For `COC(=O)[C@H](C)NC(=O)[C@H](CCCCNC(=O)c1ccccc1)NC(=O)[C@H](C)NC(C)=O`, the values for the inhibition in experiment [1] and in experiment [2] were 12% and 14%, respectively.
As for `CC(=O)N[C@@H](C)C(=O)N[C@@H](CCCCNC(=O)CC(C)C)C(=O)N[C@@H](C)C(=O)O`, the figures for the inhibition in experiment [1] and in experiment [2] were 94% and 76%, respectively. Besides, the IC50 in experiment [3] is 12 µM; in experiment [4], 30 µM.
On to `COC(=O)[C@H](C)NC(=O)[C@H](CCCCNC(=O)C1=CCCCC1)NC(=O)[C@H](C)NC(C)=O`, for which the inhibition in experiment [1] amounted to 33%; in experiment [2] it was 54%. The same compound yielded a half-inhibitory concentration (IC50) in experiment [4] of 129 µM.
As for `COC(=O)[C@H](C)NC(=O)[C@H](CCCCNC(=O)N(C)C)NC(=O)[C@H](C)NC(C)=O`, the inhibition turned out to be 24% in experiment [1] and 13% in experiment [2].
Taken in the same sequence, the figures for `C/C=C(\C)C(=O)NCCCC[C@H](NC(=O)[C@H](C)NC(C)=O)C(=O)N[C@@H](C)C(=O)OC` were 39% and 39%.
Turning to `COC(=O)[C@H](C)NC(=O)[C@H](CCCCNS(=O)(=O)C(F)(F)F)NC(=O)[C@H](C)NC(C)=O`, the results for the inhibition in experiment [1] and in experiment [2] were 15% and 4%, respectively.
Taken in the same sequence, the figures for `CNC(=O)[C@H](C)NC(=O)[C@H](CCCCNC(=O)c1cccn1C)NC(=O)[C@H](C)NC(C)=O` were 23% and 41%.
In the case of `CC(=O)N[C@@H](C)C(=O)N[C@@H](CCCCNC(C)=S)C(=O)N[C@@H](C)C(=O)O`, the inhibition in experiment [1] is 100%; in experiment [2], 96%. The half-inhibitory concentration (IC50) in experiment [3] is 0.24 µM; in experiment [4], 9.8 µM.
In the case of `CNC(=O)[C@H](C)NC(=O)[C@H](CCCCNC(=O)c1ccc(N(C)C)cc1)NC(=O)[C@H](C)NC(C)=O`, the inhibition is 39% in experiment [1] and 34% in experiment [2].

As usually defined, the inhibition is the drop in the measured response relative to a control, in per cent. Higher therefore signals a strong effect. By IC50 is commonly meant the concentration that inhibits the measured activity by half. A higher IC50 goes with weaker potency in that assay.

These data come from ChEMBL document CHEMBL1250463, “N(epsilon)-Modified lysine containing inhibitors for SIRT1 and SIRT2” (Bioorg Med Chem, 2010).
